ChEMBL document CHEMBL3044755, “5-Methyl-1,2,3-thiadiazoles synthesized via ugi reaction and their fungicidal and antiviral activities” (J Agric Food Chem, 2010)

Experiments:
[1] = system: Tobacco mosaic virus; experiment: In vivo antiviral activity against Tobacco mosaic virus (TMV) infected tobacco leaves assessed as curative effect at 500 ug/ml treated after viral inoculation measured at 2-3 days after viral challenge; assay type: functional
In short: (§1)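 Curative test: whole six-leaf tobacco leaves rubbed with TMV (5.88 10-2 μg/mL), dried in greenhouse, then compound smeared on upper three leaves and solvent on lower three as control. Local lesions scored 2-3 days after inoculation, three repetitions. Inhibition (%) = (CK − A)/CK × 100 on mean lesion numbers.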

[2] = system: Tobacco mosaic virus; experiment: In vivo antiviral activity against Tobacco mosaic virus (TMV) infected tobacco leaves assessed as inactivation effect at 500 ug/ml co-treated with virus for 30 min before inoculation onto leaves measured at 2-3 days after viral challenge; assay type: functional
In short: (§2)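 TMV (5.88 10-2 μg/mL) mixed with equal volume of compound solution for 30 min, then rubbed onto upper three leaves of six-leaf tobacco; solvent on lower three leaves as control. Lesions counted 2-3 days later, three repetitions. Inhibition (%) = (CK − A)/CK × 100 from mean lesion counts.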

[3] = system: Tobacco mosaic virus; experiment: In vivo antiviral activity against Tobacco mosaic virus (TMV) infected tobacco leaves assessed as curative effect at 100 ug/ml treated after viral inoculation measured at 2-3 days after viral challenge; assay type: functional; in short: as §1
[4] = system: Tobacco mosaic virus; experiment: In vivo antiviral activity against Tobacco mosaic virus (TMV) infected tobacco leaves assessed as protective effect at 500 ug/ml treated 12 hr before viral inoculation measured at 2-3 days after viral challenge; assay type: functional
In short: (§3)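 Six-leaf tobacco; compound solution smeared over whole leaves, dried in greenhouse, then after 12 h TMV (5.88 10-2 μg/mL) rubbed onto upper three leaves, with solvent on lower three leaves as control. Local lesions counted 2-3 days post-inoculation, three repetitions. Inhibition (%) = (CK − A)/CK × 100 from mean lesion numbers.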

[5] = system: Colletotrichum lagenaria; experiment: Fungicidal activity against Colletotrichum lagenaria at 50 ug/ml by growth inhibition method; assay type: functional; settings: read-out: GI
In short: (§4)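 Mycelial growth inhibition on potato dextrose agar. The panel covered Alternaria solani, Botrytis cinerea, Cercospora arachidicola, C. beticola, Colletotrichum lagenarium, Fusarium oxysporum, Gibberella zeae, Puccinia triticina, Phytophthora infestans, Physalospora piricola, Pellicularia sasakii and Rhizoctonia solani.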

[6] = system: Phytophthora infestans; experiment: Fungicidal activity against Phytophthora infestans at 50 ug/ml by growth inhibition method; assay type: functional; settings: read-out: GI; in short: as §4
[7] = system: Tobacco mosaic virus; experiment: In vivo antiviral activity against Tobacco mosaic virus (TMV) infected tobacco leaves assessed as protective effect at 100 ug/ml treated 12 hr before viral inoculation measured at 2-3 days after viral challenge; assay type: functional; in short: as §3
[8] = system: Nicotiana tabacum; experiment: Induction of systemic acquired resistance activity in TMV infected-Nicotiana tabacum (tobacco) leaves at 50 ug/ml; assay type: functional
In short: (§5)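 Tobacco/TMV system used for systemic acquired resistance induction. Inhibition ratio calculated from mean lesion numbers on inoculated leaves relative to corresponding control. Tiadinil and ribavirin run as controls.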

[9] = system: Alternaria solani; experiment: Fungicidal activity against Alternaria solani at 50 ug/ml by growth inhibition method; assay type: functional; settings: read-out: GI; in short: as §4
[10] = system: Thanatephorus cucumeris; experiment: Fungicidal activity against Thanatephorus cucumeris at 50 ug/ml by growth inhibition method; assay type: functional; settings: read-out: GI; in short: as §4
[11] = system: Botryosphaeria berengeriana; experiment: Fungicidal activity against Botryosphaeria berengeriana at 50 ug/ml by growth inhibition method; assay type: functional; settings: read-out: GI; in short: as §4
[12] = system: Nicotiana tabacum; experiment: Phytotoxicity against Nicotiana tabacum (tobacco) plant; assay type: organism-based; settings: in vivo
[13] = system: Fusarium graminearum; experiment: Fungicidal activity against Fusarium graminearum at 50 ug/ml by growth inhibition method; assay type: functional; settings: read-out: GI; in short: as §4
[14] = system: Fusarium oxysporum; experiment: Fungicidal activity against Fusarium oxysporum at 50 ug/ml by growth inhibition method; assay type: functional; settings: read-out: GI; in short: as §4
[15] = system: Botrytis cinerea; experiment: Fungicidal activity against Botryotinia fuckeliana at 50 ug/ml by growth inhibition method; assay type: functional; settings: read-out: GI; in short: as §4
[16] = system: Tobacco mosaic virus; experiment: In vivo antiviral activity against Tobacco mosaic virus (TMV) infected tobacco leaves assessed as inactivation effect at 100 ug/ml co-treated with virus for 30 min before inoculation onto leaves measured at 2-3 days after viral challenge; assay type: functional; in short: as §2
[17] = system: Mycosphaerella arachidis; experiment: Fungicidal activity against Mycosphaerella arachidis at 50 ug/ml by growth inhibition method; assay type: functional; settings: read-out: GI; in short: as §4
[18] = system: Tobacco mosaic virus; experiment: In vitro antiviral activity against Tobacco mosaic virus (TMV) infected tobacco leaves at 500 ug/ml; assay type: functional
[19] = system: Tobacco mosaic virus; experiment: In vitro antiviral activity against Tobacco mosaic virus (TMV) infected tobacco leaves at 200 ug/ml; assay type: functional
[20] = system: Nicotiana tabacum; experiment: Induction of systemic acquired resistance activity in TMV infected-Nicotiana tabacum (tobacco) leaves at 100 ug/ml; assay type: functional; in short: as §5
[21] = system: Cercospora beticola; experiment: Fungicidal activity against Cercospora beticola at 50 ug/ml by growth inhibition method; assay type: functional; settings: read-out: GI; in short: as §4

Compound	Activity [1]	Activity [2]	Activity [3]	Activity [4]	inhibition of growth at 50 µg/mL [5]	inhibition of growth at 50 µg/mL [6]	Activity [7]	Activity [8]	inhibition of growth at 50 µg/mL [9]	inhibition of growth at 50 µg/mL [10]	inhibition of growth at 50 µg/mL [11]	Activity [12]	inhibition of growth at 50 µg/mL [13]	inhibition of growth at 50 µg/mL [14]	inhibition of growth at 50 µg/mL [15]	Activity [16]	inhibition of growth at 50 µg/mL [17]	inhibition at 500 µg/mL [18]	inhibition at 200 µg/mL [19]	Activity [20]	further results
Cc1cccc(C(C(=O)NC(C)C)N(C(=O)c2nnsc2C)c2ccc(C)c(Cl)c2)c1 (configuration not stated)	40%	82%	33%	48%	13%	8%	14%	65%	44%	63%	51%	Non-toxic	37%	14%	76%	72%	38%	34%	18%	49%	inhibition of growth at 50 µg/mL [21]: 17%
Cc1ccc(N(C(=O)c2nnsc2C)C(C(=O)NC(C)C)c2ccccc2)cc1Cl (configuration not stated)	46%	65%	30%	57%	11%	12%	40%	33%	39%	64%	47%	Non-toxic	13%	36%	85%	50%	21%	43%	30%	41%	inhibition of growth at 50 µg/mL [21]: 0%
